Source: ChEMBL document CHEMBL2040715, “Discovery of a Potent HIV Integrase Inhibitor that Leads to a Prodrug with Significant anti-HIV Activity” (ACS Med Chem Lett, 2011)

Key:
[1] = biological target: Human immunodeficiency virus type 1 integrase (Human immunodeficiency virus 1) (UniProt Q7ZJM1); experiment: (§1) Inhibition of HIV1 integrase-mediated strand transfer
[2] = biological target: Human immunodeficiency virus type 1 integrase (Human immunodeficiency virus 1, UniProt Q7ZJM1); experiment: as §1
Sequence of Human immunodeficiency virus type 1 integrase (Q7ZJM1 whole entry): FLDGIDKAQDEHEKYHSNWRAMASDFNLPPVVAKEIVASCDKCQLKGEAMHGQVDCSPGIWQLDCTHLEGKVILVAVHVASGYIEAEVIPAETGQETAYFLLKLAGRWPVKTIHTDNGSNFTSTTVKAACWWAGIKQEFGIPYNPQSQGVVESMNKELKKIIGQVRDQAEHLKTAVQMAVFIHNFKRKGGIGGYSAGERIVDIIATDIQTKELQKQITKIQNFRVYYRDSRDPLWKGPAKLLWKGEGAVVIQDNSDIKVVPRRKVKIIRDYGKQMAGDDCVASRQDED

Cytochrome P450 2D6 = Cytochrome P450 2D6 (Homo sapiens, UniProt P10635); experiment: Activation of CYP2D6 in human liver microsomes incubated for 3 mins prior to NAPDH-addition measured after 60 mins by RP-HPLC analysis; settings: 1 h
Sequence of Cytochrome P450 2D6 (P10635 whole entry): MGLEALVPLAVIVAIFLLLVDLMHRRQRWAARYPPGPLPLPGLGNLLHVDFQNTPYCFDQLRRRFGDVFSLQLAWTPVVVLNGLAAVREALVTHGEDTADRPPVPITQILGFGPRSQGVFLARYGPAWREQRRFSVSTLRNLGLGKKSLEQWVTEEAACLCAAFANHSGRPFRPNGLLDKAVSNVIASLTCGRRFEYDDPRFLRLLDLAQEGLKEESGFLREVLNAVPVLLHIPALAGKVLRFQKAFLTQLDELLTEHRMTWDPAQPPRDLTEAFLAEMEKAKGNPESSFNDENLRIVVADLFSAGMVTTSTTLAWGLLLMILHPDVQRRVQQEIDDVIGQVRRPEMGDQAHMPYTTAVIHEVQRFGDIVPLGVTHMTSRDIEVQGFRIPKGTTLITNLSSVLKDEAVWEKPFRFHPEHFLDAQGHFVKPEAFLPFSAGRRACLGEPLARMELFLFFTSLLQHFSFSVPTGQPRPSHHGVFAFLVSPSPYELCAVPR

Cytochrome P450 2C8 [3] = biological target: T1, Cytochrome P450 2C8 (Homo sapiens, UniProt P10632); experiment: Inhibition of CYP2C8 in human liver microsomes using amodiaquine as substrate incubated for 3 mins prior to NAPDH-addition measured after 30 mins by RP-HPLC analysis; format: ADME, Microsome
T1 sequence (P10632 whole entry): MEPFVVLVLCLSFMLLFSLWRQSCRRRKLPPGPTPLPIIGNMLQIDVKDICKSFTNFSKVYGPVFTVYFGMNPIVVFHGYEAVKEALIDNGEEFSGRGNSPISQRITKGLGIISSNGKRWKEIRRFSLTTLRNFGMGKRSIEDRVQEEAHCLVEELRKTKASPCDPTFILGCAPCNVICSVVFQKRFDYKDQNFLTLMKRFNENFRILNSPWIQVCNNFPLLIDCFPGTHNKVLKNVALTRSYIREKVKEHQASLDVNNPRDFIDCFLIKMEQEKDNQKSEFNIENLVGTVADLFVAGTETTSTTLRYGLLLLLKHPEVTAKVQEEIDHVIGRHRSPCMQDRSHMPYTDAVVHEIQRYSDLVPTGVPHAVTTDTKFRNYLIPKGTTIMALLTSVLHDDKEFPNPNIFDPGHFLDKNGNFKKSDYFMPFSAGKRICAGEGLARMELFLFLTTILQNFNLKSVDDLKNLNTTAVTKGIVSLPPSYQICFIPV
Summary of the method: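 CYP2C8 was assayed in pooled human liver microsomes at 0.4 mg/mL protein with amodiaquine as substrate (5 mM stock; 200 μM listed). Incubation was 30 min with varying inhibitor concentrations, and IC50 was obtained by kinetic analysis.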

Cytochrome P450 3A4 [4] = biological target: T2, Cytochrome P450 3A4 (Homo sapiens, UniProt P08684); experiment: Activation of CYP3A4 in human liver microsomes incubated for 3 mins prior to NAPDH-addition measured after 30 mins by RP-HPLC analysis; format: ADME, Microsome; settings: 0.5 h
T2 sequence (P08684 whole entry): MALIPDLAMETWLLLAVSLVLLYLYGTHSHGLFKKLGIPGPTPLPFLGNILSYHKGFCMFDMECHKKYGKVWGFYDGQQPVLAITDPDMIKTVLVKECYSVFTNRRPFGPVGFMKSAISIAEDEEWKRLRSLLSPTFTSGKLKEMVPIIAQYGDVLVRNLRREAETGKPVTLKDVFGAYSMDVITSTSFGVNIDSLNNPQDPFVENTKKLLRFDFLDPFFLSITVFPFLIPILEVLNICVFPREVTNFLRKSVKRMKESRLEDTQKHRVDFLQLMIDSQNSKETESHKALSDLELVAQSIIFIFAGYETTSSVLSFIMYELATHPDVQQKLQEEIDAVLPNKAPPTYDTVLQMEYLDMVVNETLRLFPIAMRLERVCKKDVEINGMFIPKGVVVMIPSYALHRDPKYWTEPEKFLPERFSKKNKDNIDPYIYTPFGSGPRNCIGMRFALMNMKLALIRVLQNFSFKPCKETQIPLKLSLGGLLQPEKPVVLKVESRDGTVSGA

[5] = system: Human immunodeficiency virus 1; experiment: Antiviral activity against HIV1 infected in MAGI cells by beta-galactosidase reporter gene assay; format: functional, organism-based; settings: Human immunodeficiency virus 1, MAGI
Summary of the method: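 HIV-1 infection of MAGI cells, with raltegravir as the MOI-sensitive positive control validating each run. EC50 and EC90 were determined.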

Liver microsomes [6] = experiment: Drug metabolism in human liver microsomes assessed as 3-acetyl-5-(2,4-difluorobenzyl)-1-(2-fluorobenzyl)pyridin-2(1H)-one production at 200 uM incubated for 3 mins prior to NADPH-addition by RP-HPLC analysis; format: ADME, Microsome; settings: 0.05 h
Cytochrome P450 3A4 [7] = biological target: T2, Cytochrome P450 3A4; experiment: Inhibition of CYP3A4 in human liver microsomes using testosterone as substrate incubated for 3 mins prior to NAPDH-addition measured after 30 mins by RP-HPLC analysis; format: ADME, Microsome
Summary of the method: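 CYP3A4 inhibition used pooled human liver microsomes at 0.3 mg/mL protein with testosterone as substrate (50 mM stock; 100 μM listed). Incubation ran 30 min across varying inhibitor concentrations, and kinetic analysis gave the IC50.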

Cytochrome P450 3A4 [8] = biological target: T2, Cytochrome P450 3A4; experiment: Inhibition of CYP3A4 in human liver microsomes using triazolam as substrate incubated for 3 mins prior to NAPDH-addition measured after 30 mins by RP-HPLC analysis; format: ADME, Microsome
Summary of the method: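 For CYP3A4 with triazolam as substrate (50 mM stock; 200 μM listed), pooled human liver microsomes were used at 0.4 mg/mL protein. Incubation was 30 min with varying inhibitor concentrations, and IC50 came from kinetic analysis.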

Liver microsomes [9] = experiment: Half life in human liver microsomes at 200 uM incubated for 3 mins prior to NADPH-addition by RP-HPLC analysis; format: ADME, Microsome; settings: 0.05 h
Summary of the method: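 Pooled human liver microsomes were preincubated with test compound, and the reaction was started with NADPH at 37 °C. Samples were taken at several times up to 3 h and quenched with cold acetonitrile. Precipitated protein was removed by centrifugation, then HPLC with UV detection measured parent remaining, from which the in vitro half-life was derived.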

[10] = biological target: T3, UDP-glucuronosyltransferase 1A6 (Homo sapiens, UniProt P19224); experiment: Activity at UGT1A6 in human liver microsomes at 50 uM incubated for 3 mins prior to NADPH-addition measured up to 120 mins by HPLC/UV analysis; format: ADME, Microsome
T3 sequence (P19224 whole entry): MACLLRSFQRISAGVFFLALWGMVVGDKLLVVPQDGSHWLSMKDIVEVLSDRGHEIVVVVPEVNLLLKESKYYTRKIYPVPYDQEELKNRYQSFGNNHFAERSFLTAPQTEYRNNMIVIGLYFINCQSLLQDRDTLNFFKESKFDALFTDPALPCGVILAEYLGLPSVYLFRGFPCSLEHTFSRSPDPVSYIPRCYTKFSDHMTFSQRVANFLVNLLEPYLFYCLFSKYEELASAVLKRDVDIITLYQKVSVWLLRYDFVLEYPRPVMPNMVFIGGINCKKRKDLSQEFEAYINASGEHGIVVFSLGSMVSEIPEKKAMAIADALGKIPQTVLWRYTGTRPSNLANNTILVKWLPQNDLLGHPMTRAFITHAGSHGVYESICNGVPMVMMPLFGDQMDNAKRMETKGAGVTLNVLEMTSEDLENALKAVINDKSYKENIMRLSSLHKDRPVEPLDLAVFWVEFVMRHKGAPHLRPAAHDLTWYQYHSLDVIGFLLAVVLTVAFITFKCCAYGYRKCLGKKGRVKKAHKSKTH

Cytochrome P450 2C8 [11] = biological target: T1, Cytochrome P450 2C8; experiment: Activation of CYP2C8 in human liver microsomes incubated for 3 mins prior to NAPDH-addition measured after 30 mins by RP-HPLC analysis; format: ADME, Microsome; settings: 0.5 h

Sequence of Human immunodeficiency virus type 1 integrase (Human immunodeficiency virus 1) (Q7ZJM1 as listed by the source): as the sequence (Q7ZJM1 whole entry) above

## O=C(O)/C(O)=C/C(=O)c1cc(Cc2ccc(F)cc2F)cn(Cc2ccccc2F)c1=O
[1]
  IC90: 97 nM
[2]
  IC50: 6 nM
Cytochrome P450 2D6
  Activity: Not Active
Cytochrome P450 2C8 [3]
  IC50: > 65 µM
Cytochrome P450 3A4 [4]
  Activity: Not Active
[5]
  EC50: 500 nM
Liver microsomes [6]
  Drug metabolism: Active
Cytochrome P450 3A4 [7]
  IC50: > 200 µM
Cytochrome P450 3A4 [8]
  IC50: > 200 µM
Liver microsomes [9]
  t1/2: > 3 h
[10]
  Activity: Not Active
Cytochrome P450 2C8 [11]
  Activity: Not Active
